From PubChem
A selection: hits, their analogues and other compounds. The true share with any hit is near 1.9%.
NPY-Y1 PAM-ag: potentiators or agonists of human neuropeptide Y receptor Y1 | activation, % at 3.6 µM | P25929 | AID 1304 | NPY-Y1 expressing cells, potentiator/agonist activation | actives 0.37% (n = 220,000); in the data active = activation above about 33%, passing the limit was not always enough;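 note: cells stimulated with NPY at EC10 then isoproterenol at EC100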
Target sequence (P25929 whole entry, looked up): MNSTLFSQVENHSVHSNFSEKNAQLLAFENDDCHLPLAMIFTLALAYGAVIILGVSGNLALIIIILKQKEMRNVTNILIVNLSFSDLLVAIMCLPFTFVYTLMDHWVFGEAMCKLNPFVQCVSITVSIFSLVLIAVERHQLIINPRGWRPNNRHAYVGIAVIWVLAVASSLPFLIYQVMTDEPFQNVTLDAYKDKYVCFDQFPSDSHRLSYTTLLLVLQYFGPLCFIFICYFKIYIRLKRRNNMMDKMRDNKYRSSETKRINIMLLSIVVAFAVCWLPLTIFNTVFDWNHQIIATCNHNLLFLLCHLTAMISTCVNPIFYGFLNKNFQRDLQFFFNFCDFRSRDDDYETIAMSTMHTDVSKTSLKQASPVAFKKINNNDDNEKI
NPY Y2 blocker: antagonists of human neuropeptide Y receptor Y2; actives 0.99% (n = 140,000); P49146; inhibition, % at 2.7 µM; NPY-Y2 expressing cells, antagonist mode; in the data active = inhibition above about 17%
Target sequence (P49146 whole entry, looked up): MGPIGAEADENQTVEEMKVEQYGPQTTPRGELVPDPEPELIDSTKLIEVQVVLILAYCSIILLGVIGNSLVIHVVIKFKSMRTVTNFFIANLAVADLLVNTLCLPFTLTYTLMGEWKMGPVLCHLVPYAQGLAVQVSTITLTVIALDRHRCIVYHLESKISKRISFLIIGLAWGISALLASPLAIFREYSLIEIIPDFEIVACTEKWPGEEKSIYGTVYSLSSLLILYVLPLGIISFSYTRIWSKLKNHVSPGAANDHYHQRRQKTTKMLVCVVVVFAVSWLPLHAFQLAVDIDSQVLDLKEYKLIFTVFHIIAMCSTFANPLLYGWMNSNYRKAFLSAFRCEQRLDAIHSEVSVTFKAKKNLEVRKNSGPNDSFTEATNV
NPY-Y2 PAM-ag: human NPY-Y2 potentiation or agonism, primary screen | P49146 | cells expressing NPY-Y2, potentiator/agonist read-out | activation, % at 3.6 µM | actives 0.45% (n = 220,000) | AID 1359; in the data active = activation above about 27%;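 note: cells stimulated with NPY near EC25 plus isoproterenol at EC100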
NPY Y1 blocker: antagonists of human neuropeptide Y receptor Y1; actives 1% (n = 200,000); AID 1040; HEK293-CNG Y1 cells, membrane potential fluorescence; NPY at EC95, then isoproterenol; P25929; inhibition, % at 3.6 µM;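 active = inhibition above the campaign mean inhibition of all tested compounds plus 3 SD, cut at about 20% in these data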
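Assay system: HEK293 Y1/CNG channel cell line; Doses: single compound dose of 3.6 µM, 0.4% DMSO; Timing: dye 3 h, compound 60 min room temperature, stimulation 45 min; Technique: Membrane-potential fluorescent dye readout; Measure: % inhibition of NPY effect.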
Large screens that a line does not name were inactive.

COC(=O)CCC(=O)Nc1cccc([N+](=O)[O-])c1	none (no result: NPY Y2 blocker)
Clc1ccc(-n2c(SC/C=C/c3ccccc3)nnc2-c2cccnc2)cc1	NPY Y2 blocker 29.7, NPY Y1 blocker 23.0
Cc1ccc(S(=O)(=O)NCCNc2ccc([N+](=O)[O-])cc2C(F)(F)F)cc1	NPY-Y2 PAM-ag 35
Cc1cnc(C(=O)Nc2ccccc2-c2ccc(C)o2)cn1	NPY-Y1 PAM-ag 100.5, NPY-Y2 PAM-ag 55.8
Cc1ccc(NC(=O)CSc2nc3ccccc3c(=O)n2CCCC(=O)NCCCN2CCOCC2)cc1C	none (no result: NPY Y2 blocker)
CCOC(=O)C1CCN(CCC(=O)Nc2ccc(C)cc2)CC1	none (no result: NPY Y2 blocker)
COc1ccc(CN(CCC(c2ccc(F)cc2)C2CCOC(C)(C)C2)C(=O)c2ccco2)cc1 (centres undefined)	NPY Y2 blocker 19.8, NPY Y1 blocker 21.8
COc1cc(/C=C(\C#N)C(=O)NC2CCCCC2)ccc1OCc1ccc(C(=O)O)cc1	none (no result: NPY Y2 blocker)
Clc1ccc(C2=Nn3c(nnc3-c3n[nH]c4c3CCC4)SC2)cc1	none
Cc1ccc(C(=O)N/C(=C/C=C\c2ccccc2)C(=O)NCc2ccco2)cc1	none
COC(=O)c1ccc(NC(=S)NC(=O)c2cc(-c3ccccc3)nc3ccccc23)cc1	NPY Y2 blocker 23, NPY Y1 blocker 41
O=C1N=C(C=c2ccc(=Cc3[nH]c(=O)[nH]c3O)cc2)C(=O)N1	none (no result: NPY Y2 blocker, NPY Y1 blocker)
Cc1ccc2nc(SC(C)C(=O)N3CCCC3)[nH]c2c1 (centres undefined)	none
Cc1cc(Br)ccc1NC(=O)CNC(=O)CN1C(=O)NC2(CCCCCC2)C1=O	none
CCn1c(Cn2nnc(-c3ccccc3)n2)nnc1SCC(=O)Nc1ccc(C(C)=O)cc1	NPY-Y1 PAM-ag 45.8, NPY-Y2 PAM-ag 47.4
CCOC(=O)C(NC(C)=O)(NC(C)C)C(F)(F)F (centres undefined)	none (no result: NPY Y2 blocker, NPY Y1 blocker)
CCC(Sc1nc2ccccc2o1)C(=O)O (centres undefined)	NPY Y1 blocker 21 (no result: NPY Y2 blocker)
CN(C)c1cc(-c2ccc(Br)cc2)oc(=O)c1Cl	none (no result: NPY Y2 blocker, NPY Y1 blocker)
CC(C)c1ccc(/C=C/c2ccc(=O)n(C)n2)cc1	none (no result: NPY Y2 blocker)
c1ccc(Nc2c3c(nc4ccccc24)CCC3)cc1	NPY Y1 blocker 20.4 (no result: NPY Y2 blocker)
CS(=O)(=O)c1[nH]nc(-c2ccccc2)c1C#N	none (no result: NPY Y2 blocker, NPY Y1 blocker)
CCOC(=O)C1(CCOc2ccccc2)CCN(Cc2ccc3c(c2)OCCO3)CC1	NPY Y1 blocker 20.6 (no result: NPY Y2 blocker)
Cc1ccccc1NC(=S)N(C)Cc1cn(C)c2ccccc12	none
COc1ccc(C/C(C)=N/NC(=O)C2COc3ccccc3O2)cc1 (centres undefined)	none (no result: NPY Y2 blocker)
CSc1nc2ccccc2n1CC(=O)Nc1cc(C(F)(F)F)ccc1N1CCOCC1	NPY Y2 blocker 22.6, NPY Y1 blocker 23.7
Cc1ccc(NC(=O)C2(N(C(=O)Cn3nnnc3N)c3ccc(C)cc3)CCCCC2)cc1	NPY-Y1 PAM-ag 40.6, NPY-Y2 PAM-ag 34.0
CC(C)C[C@H](NC(=O)c1nc[nH]c1C(=O)NCCCCCNC(=O)OC(C)(C)C)C(=O)OCc1ccccc1	NPY-Y1 PAM-ag 38.8, NPY-Y2 PAM-ag 36.0 (no result: NPY Y2 blocker)
O=C(NCc1csc(-c2cccs2)n1)C1CCC1	none (no result: NPY Y2 blocker, NPY Y1 blocker)
CC(C)NCC(O)COc1ccc(Br)cc1 (centres undefined)	NPY-Y1 PAM-ag 75, NPY-Y2 PAM-ag 54 (no result: NPY Y2 blocker)
CCC(C)(C)NC(=O)C(c1cccn1C)N(Cc1ccc(OC)cc1)C(=O)Cn1nnc2ccccc21 (centres undefined)	NPY Y2 blocker 52.7, NPY Y1 blocker 52.0
N#CC1=C(N)Oc2n[nH]c(-c3cccs3)c2C1c1ccsc1 (centres undefined)	NPY Y1 blocker 27.7
COc1ccc(O[C@H]2C=C[C@@H](c3ccccc3)O[C@@H]2CO/N=C(\C)CCN2CCCCc3nc(C)c(C)cc32)cc1	NPY Y2 blocker 21, NPY Y1 blocker 22
CC(C)N=c1scc(-c2ccco2)n1/N=C/c1ccc(O)c(O)c1	NPY-Y2 PAM-ag 34
CC(=O)CSc1nnc(C(F)(F)F)n1C	none (no result: NPY Y2 blocker, NPY Y1 blocker)
CCC(CC)NCC(O)COc1ccc(Br)cc1 (centres undefined)	none (no result: NPY Y2 blocker)
CCC(CC)NC(=O)c1oc2ccccc2c1COc1ccccc1	NPY Y2 blocker 26, NPY Y1 blocker 32
CCN(CC)S(=O)(=O)c1ccc(N2CCOCC2)c(NC(=O)C23CC4CC(CC(Cl)(C4)C2)C3)c1	none
O=[N+]([O-])c1cc(Cl)ccc1N1CCCC1	none (no result: NPY Y2 blocker)
CC(c1ccccc1)N1C(=O)/C(=C/c2ccncc2)SC1=S (centres undefined)	none (no result: NPY Y2 blocker, NPY Y1 blocker)
O=S(=O)(Nc1ccc(N=Nc2ccc(O)c3ccccc23)cc1)c1ccccc1	NPY-Y1 PAM-ag 73, NPY-Y2 PAM-ag 62
NC(=O)c1cnn(-c2cc(Oc3ccccc3)ncn2)c1N	none (no result: NPY Y2 blocker)
COCCN(CCOC)S(=O)(=O)c1ccc(C(=O)Nc2ccc([N+](=O)[O-])cc2OC)cc1	none (no result: NPY Y2 blocker)
S=c1nc(-c2ccccc2)n(Cc2ccco2)c2c1CCCC2	NPY Y1 blocker 29
CC(/C=C/C(=O)c1ccc(C)cc1)=C\c1ccccc1	none
O=C(CCC1CCCCC1)Nc1c2c(nn1-c1ccc(F)cc1)CS(=O)(=O)C2	NPY Y2 blocker 29.6, NPY Y1 blocker 57.1
CC(NC(=O)CN1C(=O)NC(Cc2ccccc2)(Cc2ccccc2)C1=O)C12CC3CC(CC(C3)C1)C2 (centres undefined)	NPY Y2 blocker 160.8, NPY Y1 blocker 130.3
COC(=O)c1ccc(NC(=S)NC2c3ccccc3CC2O)cc1 (centres undefined)	none (no result: NPY Y2 blocker)
COc1ccc(S(=O)(=O)N2CCCN(CC(=O)Nc3ccc(OC)c(Cl)c3)CC2)cc1	NPY Y2 blocker 18, NPY Y1 blocker 38
O=C(NCc1ccccc1Cl)C1CCC(CNc2c(N3CCOCC3)c(=O)c2=O)CC1 (centres undefined)	none (no result: NPY Y2 blocker, NPY Y1 blocker)
Cc1ccc(OCc2nc(C#N)c(N3CCN(Cc4ccccc4)CC3)o2)cc1	NPY Y2 blocker 41, NPY Y1 blocker 23
COc1ccc(-c2[nH]nc3c2C(c2ccoc2)C(C#N)=C(N)O3)cc1 (centres undefined)	none
CC(Nc1ccc2c(c1)OCCO2)C(=O)N1c2ccccc2CC1C (centres undefined)	none (no result: NPY Y2 blocker)
O=C(OC1C2CCC1C1CN(CCc3ccccc3)CC12)c1ccccc1 (centres undefined)	NPY Y2 blocker 41.6, NPY Y1 blocker 43.8
CCOC(=O)Nc1nc(-c2ccccc2)c(C(=O)c2ccc(Cl)cc2)s1	NPY Y2 blocker 20.1, NPY Y1 blocker 40.0
Cc1ccc(C(=O)NNC(=O)CCN2C(=O)C3CCCCC3C2=O)cc1 (centres undefined)	none
CCN(C(=O)COc1cc(=O)n(CC)c2ccccc12)c1cccc(Cl)c1	none
Cc1ccc(C)c(OCC(O)CN2CCCCC2C)c1 (centres undefined)	NPY-Y1 PAM-ag 101.0, NPY-Y2 PAM-ag 79.5
CC(C)CCNC(=O)C(c1ccco1)N(Cc1cccs1)C(=O)Cn1nnc2ccccc21 (centres undefined)	NPY Y1 blocker 24
O=C(Cc1cccs1)N(Cc1ccco1)C1(C(=O)NC2CCCC2)CCCCC1	NPY Y2 blocker 25.8, NPY Y1 blocker 61.4
CC(C)(C)n1nnnc1C(c1cccs1)N(Cc1ccccc1)Cc1ccco1 (centres undefined)	NPY Y2 blocker 20, NPY Y1 blocker 27
Cn1c(=O)c2c(nc(CN3CCN(c4cccc(Cl)c4)CC3)n2CCc2ccccc2)n(C)c1=O	NPY Y2 blocker 17
